From ChEMBL document CHEMBL1944504, “Toward the definition of stereochemical requirements for MT2-selective antagonists and partial agonists by studying 4-phenyl-2-propionamidotetralin derivatives” (J Med Chem, 2011)

Columns and labels:
[1] = Displacement of 2-[125I]iodomelatonin from human MT1 receptor expressed in […] NIH3T3 cells after 90 mins; assay type: cell-based
Procedure, shortened: (§1)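 Competition binding on membranes from NIH3T3 cells expressing the cloned human receptor (5−10 μg protein per tube). Incubation with 100 pM 2-[¹²⁵I]iodomelatonin for 90 min at 37 °C in 50 mM Tris-HCl, pH 7.4. Melatonin was tested at 10⁻¹⁰−10⁻⁶ M; nonspecific binding was defined with 10 μM melatonin. IC₅₀ came from nonlinear fitting and was converted to pKi by Cheng−Prusoff; values are means of ≥3 independent duplicate determinations.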

[2] = Antagonist activity at human MT1 receptor expressed in […] NIH3T3 cells after 30 mins by [35S]GTPgammaS binding assay relative to melatonin; assay type: functional
[3] = Displacement of 2-[125I]iodomelatonin from human MT2 receptor expressed in […] NIH3T3 cells after 90 mins; assay type: cell-based; procedure, shortened: as §1
[4] = Antagonist activity at human MT2 receptor expressed in […] NIH3T3 cells after 30 mins by [35S]GTPgammaS binding assay relative to melatonin; assay type: functional
[5] = Partial agonist activity at human MT1 receptor expressed in […] NIH3T3 cells after 30 mins by [35S]GTPgammaS binding assay relative to melatonin; assay type: functional
[6] = Partial agonist activity at human MT2 receptor expressed in […] NIH3T3 cells after 30 mins by [35S]GTPgammaS binding assay relative to melatonin; assay type: functional

| SMILES | pKi [1] | Intrinsic activity [2] | pKi [3] | Intrinsic activity [4] | Intrinsic activity [5] | Intrinsic activity [6] |
| --- | --- | --- | --- | --- | --- | --- |
| CCC(=O)N[C@@H]1Cc2ccccc2[C@@H](c2ccccc2)C1 | 5.67 | -0.23 | 6.1 | -0.14 | – | – |
| CCC(=O)N[C@H]1Cc2ccccc2[C@H](c2ccccc2)C1 (racemic) | 6.65 | – | 8.06 | – | 0.41 | 0.4 |
| CCC(=O)NC1=Cc2c(OC)cccc2C(c2ccccc2)C1 (racemic) | 6.74 | – | 7.11 | – | 0.32 | 0.49 |
| CCC(=O)NC1=Cc2ccccc2C(c2ccccc2)C1 (racemic) | 7.3 | 0.14 | 7.43 | – | – | 0.59 |
| CCC(=O)N[C@@H]1Cc2ccccc2[C@H](c2ccccc2)C1 | 7.02 | 0.15 | 9.26 | – | – | 0.45 |
| CCC(=O)N[C@@H]1Cc2ccccc2[C@H](c2ccccc2)C1 (racemic) | 7.12 | 0.23 | 9.16 | – | – | 0.46 |
| CCC(=O)N[C@@H]1Cc2c(OC)cccc2[C@H](c2ccccc2)C1 (racemic) | 7.83 | 0.2 | 10.22 | – | – | 0.44 |
| CCC(=O)N[C@H]1Cc2ccccc2[C@@H](c2ccccc2)C1 | 6.59 | 0.06 | 7.01 | 0.11 | – | – |
| CCC(=O)N[C@@H]1Cc2c(Br)cccc2[C@H](c2ccccc2)C1 (racemic) | 7.99 | – | 10.85 | – | 0.49 | 0.65 |
| CCC(=O)N[C@H]1Cc2ccccc2[C@H](c2ccccc2)C1 | 6.89 | – | 8.02 | – | 0.33 | 0.48 |
| CCC(=O)N[C@H]1Cc2c(OC)cccc2[C@H](c2ccccc2)C1 (racemic) | 7.04 | 0.02 | 9.71 | 0.21 | – | – |
| CCC(=O)NCC1=Cc2ccccc2C(c2ccccc2)C1 (racemic) | 7.69 | 0.01 | 8.46 | 0.02 | – | – |
